Results from different studies.
Lines come from different studies, so protocols differ.
Target: Serine/threonine-protein kinase tousled-like 2 (TLK2, Homo sapiens, UniProt Q86UE8)

C[C@@H](c1ccc(-n2cnc3c(N)ncnc32)cc1)N1CCc2nn(C)c(Cc3ccccc3)c2C1=O — remaining binding (binding; competition with immobilised ligand; 0.1 µM): 99%
COc1cnc(Nc2cccc(S(N)(=O)=O)c2)nc1N1CCN(c2ccccc2)CC1 — remaining binding (binding; competition with immobilised ligand; 1 µM): 96%
N#CC1(c2ccccn2)CCN(Cc2cc(C(=O)N3CCCC3)c(=O)n3ccccc23)CC1 — remaining binding (cell-free assay; competition with immobilised ligand; 1 µM): 100%
FC(F)(F)Oc1cccc(-c2cnc3ccc(-c4ccncc4)nn23)c1 — remaining binding (binding; competition with immobilised ligand; 5 µM): 93%
NS(=O)(=O)c1cc(NC(=O)C2(c3ccccc3Cl)CC2)ccc1Oc1cccc(Cl)c1 — remaining binding (cell-free assay; competition with immobilised ligand; 1 µM): 100%
F[C@@H]1CCN(c2nccc(-c3cnn4ncccc34)n2)C1 — remaining binding (binding; 1 µM): 100%
CCS(=O)(=O)c1cc2cc(C[C@](O)(CC(C)(C)c3ccc(F)cc3C(N)=O)C(F)(F)F)[nH]c2cn1 — remaining binding (cell-free assay; competition with immobilised ligand; 1 µM): 100%
C[C@@H]1CCN(c2nccc(-c3cnn4ncccc34)n2)C1 — remaining binding (binding; 1 µM): 100%
COc1ncc2cc3ccccc3nc2c1C#N — remaining binding (cell-free assay; competition with immobilised ligand; 5 µM): 100%
CN(C)c1ncc(F)c(-c2cnn3ncccc23)n1 — remaining binding (binding; 1 µM): 100%
O=C(NCC1CCOCC1)c1n[nH]cc1NC(=O)c1c(F)cccc1F — remaining binding (binding; competition with immobilised ligand; 1 µM): 100%
O=C(NCCCN1CCOCC1)c1ccc(Nc2ncc(Cl)c(-c3ccc(Cl)s3)n2)cc1 — remaining binding (binding; competition with immobilised ligand; 1 µM): 77%
COc1ccnn2ncc(-c3ccnc(N(C)C)n3)c12 — remaining binding (binding; 1 µM): 100%
O=C(NCCCN1CCOCC1)c1ccc(Nc2nccc(-c3cc4ccccc4s3)n2)cc1 — remaining binding (binding; competition with immobilised ligand; 1 µM): 64%
CNC(=O)Nc1ccc2c(c1)[C@@]1(CC2)OC(=O)N(CC(=O)N(Cc2ccc(F)cc2)[C@@H](C)C(F)(F)F)C1=O — remaining binding (cell-free assay; competition with immobilised ligand; 1 µM): 100%
Cc1cnc(Nc2ccc(C(=O)N3CCC(N4CCCC4)CC3)cc2)nc1-c1cc2ccccc2s1 — remaining binding (binding; competition with immobilised ligand; 1 µM): 15%
N[C@@H]1CCN(c2nccc(-c3cnn4ncccc34)n2)C1 — remaining binding (binding; 1 µM): 100%
O=C(N1CCS(=O)(=O)CC1)N1C[C@H](c2ccc(OC(F)(F)F)cc2)C[C@H](c2nc(C3CC3)no2)C1 — remaining binding (cell-free assay; competition with immobilised ligand; 1 µM): 100%
C=CC(=O)N1CCC(C(=O)NCC(=O)N2CCN(c3nc(-c4cnc(N)nc4C(F)F)nc(N4CCOCC4)n3)CC2)CC1 — remaining binding (binding; competition with immobilised ligand; 1 µM): 100%
Cc1nc(C2CCN(C(=O)c3ccc(OC(F)(F)F)cc3N)CC2)c2ncc(N3CCN(C)CC3)cc2n1 — remaining binding (cell-free assay; competition with immobilised ligand; 1 µM): 100%
Cc1cnn2ncc(-c3ccnc(N(C)C)n3)c2c1 — remaining binding (binding; 1 µM): 100%
